Activity calls are given as the source filed them.
Key:
Type in all cases: functional, organism-based
[1] = system: Enterobacter cloacae; experiment: Antimicrobial activity against Enterobacter cloacae assessed as inhibition of microbial growth at 45 uM after 24 hrs
Procedure, shortened: (§1)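 Broth microdilution single-concentration read: overnight cultures diluted 1:1000, compound in DMF (≤2.0%) added, 37°C for 24 h, growth inhibition scored visually by lack of turbidity; triplicate. Gram-positives grown in TSB, Gram-negatives in LB.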

[2] = system: Acinetobacter baumannii; experiment: Antimicrobial activity against Acinetobacter baumannii assessed as inhibition of microbial growth at 45 uM after 24 hrs; procedure, shortened: as §1
[3] = system: Staphylococcus aureus; experiment: Antimicrobial activity against Staphylococcus aureus assessed as inhibition of microbial growth at 45 uM after 24 hrs; procedure, shortened: as §1
[4] = system: Klebsiella pneumoniae; experiment: Antimicrobial activity against Klebsiella pneumoniae assessed as inhibition of microbial growth at 45 uM after 24 hrs; procedure, shortened: as §1
[5] = system: Pseudomonas aeruginosa; experiment: Antimicrobial activity against Pseudomonas aeruginosa assessed as inhibition of microbial growth at 45 uM after 24 hrs; procedure, shortened: as §1
[6] = system: Enterococcus faecium; experiment: Antimicrobial activity against Enterococcus faecium assessed as inhibition of microbial growth at 45 uM after 24 hrs; procedure, shortened: as §1

Measured: growth inhibition (GI)

N=C1NC[C@H](CCCCN2C[C@@H](Cc3cccc4ccccc34)N(CCc3ccc(-c4ccccc4)cc3)C2=N)N1CCCCC1CCCCC1
active: all assays above

N=C1NC[C@H](CCCCN2C[C@@H](Cc3cccc4ccccc34)N(CCc3ccc(-c4ccccc4)cc3)C2=N)N1CCC12CC3CC(CC(C3)C1)C2
inactive: all assays above

CCCCCCCN1C(=N)N(CCCC[C@H]2CNC(=N)N2CCC23CC4CC(CC(C4)C2)C3)C[C@H]1Cc1cccc2ccccc12
active: all assays above

N=C1NC[C@H](CCCCN2C[C@H](CC3CCCCC3)N(CCc3ccc(-c4ccccc4)cc3)C2=N)N1CCCCC1CCCCC1
active: all assays above

Source: ChEMBL document CHEMBL3421570, “Combinatorial Libraries As a Tool for the Discovery of Novel, Broad-Spectrum Antibacterial Agents Targeting the ESKAPE Pathogens” (J Med Chem, 2015)
